From article PMC5598371 (Toxicology Reports, 2015)

What was measured:
[1] = Cytotoxic activity, MTT method; assay type: cell-based; details: human, oral keratinocytes (HOK), normal epithelial cells
Method in brief: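 HOK grown in keratinocyte growth supplement medium, harvested with 0.25% trypsin-0.025% EDTA. Seeded at 2.5 × 10^3 cells/0.1 ml, grown 48 h, then medium replaced with fresh medium containing test compound dilutions (80 mM DMSO stocks; final DMSO usually below […]) or matched DMSO vehicle. After incubation, 0.2 mg/ml MTT for 3 h, DMSO lysis, A540. CC50 from dose–response curve.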

[2] = Cytotoxic activity, MTT method; assay type: cell-based; details: human
[3] = system: HGF/HPLF/HPC vs human OSCC cell lines; assay: Tumor-specificity; assay type: cell-based; details: TS x (1/B) x 100; HGF/HPLF/HPC as normal cells
[4] = system: HOK vs human OSCC cell lines; assay: Tumor-specificity; assay type: cell-based; details: for Tumor-specificity index (TS) E/B: CC50 HOK / mean CC50 OSCC lines; for Potency-selectivity expression (PSE) E/B^2: TS x (1/B) x 100, HOK as normal cells
[5] = system: HGEP vs human OSCC cell lines; assay: Tumor-specificity; assay type: cell-based; details: for Tumor-specificity index (TS) F/B: CC50 HGEP / mean CC50 OSCC lines; for Potency-selectivity expression (PSE) F/B^2: TS x (1/B) x 100, HGEP as normal cells
[6] = system: HSC-2 cells; assay: Time course of cytotoxicity induction; assay type: cell-based, human
Method in brief: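 Pulse-chase in HSC-2 (DMEM, 10% heat-inactivated FBS, 37 °C, 5% CO2). Cells seeded at 2.5 × 10^3/0.1 ml and grown 48 h. Exposed to graded test compound concentrations for varied times, then switched to drug-free medium until 47 h after first addition. Viability by MTT (0.2 mg/ml, 3 h, A540). CC50 from dose–response curve. Triplicates (Exp. I), quadruplicates (Exp. II).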

[7] = system: HSC-2 cells; assay: Fine cell structure under transmission electron microscope; assay type: cell-based, human; details: 3 h with 3 or 10 μM, compared with control cells
Method in brief: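 HSC-2 cells were seeded at 5 × 10^5 cells/10 ml and […]. After a medium change, near-confluent cells were exposed 3 h to test compound (0, 3 or 10 μM) and washed in cold PBS. Fixation: 2% glutaraldehyde/0.1 M cacodylate pH 7.4, 1 h, 4 °C, then scraped, pelleted and post-fixed 90 min in 1% OsO4. Dehydrated, Araldite-embedded, thin sections stained with uranyl acetate and lead citrate; TEM at ×5000, 100 kV.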

[8] = system: HSC-2 cells; assay: Western blot analysis of apoptosis and autophagy markers; assay type: cell-based, human
Method in brief: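 HSC-2 cells treated with or without 10 μM for 4, 7.5 or 23 h. Laemmli whole-cell lysates (5 × 10^4 cells/lane) run on 12% SDS-PAGE and blotted to PVDF. Blocked 1 h in 5% BSA/TBS-Tween (pH 7.6). Primary anti-PARP, anti-caspase-3, anti-LC3 (1:1000) and anti-GAPDH (1:20,000) overnight at 4 °C, then HRP anti-rabbit 1 h at room temperature. Chemiluminescent detection; band densities expressed relative to GAPDH.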

[9] = system: HSC-2 cells; assay: Metabolomic analysis; assay type: cell-based, human
Method in brief: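 HSC-2 seeded 5 × 10^5 cells/10 ml, grown 48 h, re-fed for 30 min at 37 °C, then treated 3 h with 0, 1, 3 or 10 μM. Trypan-blue cell counts taken. Extraction: mannitol wash, then methanol with internal standards, chloroform/water partition and 5 kDa ultrafiltration. CE-TOFMS run in cation (1 M formic acid) and anion (50 mM ammonium acetate, pH 8.5) modes. One-point external calibration, normalised per cell. Quadruplicates, mean ± S.D., FDR-corrected p.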

[10] = Effect of tetraethylammonium or cycloheximide on cytotoxicity; assay type: cell-based; details: Supplementary Fig. 3
[11] = system: Ca9-22; details: read-out: 50% cytotoxic concentration (CC50); Ca9-22, derived from gingiva (A); cited from earlier work
[12] = system: HSC-2; details: read-out: 50% cytotoxic concentration (CC50); HSC-2, derived from tongue; cited from earlier work
[13] = system: HSC-3; details: read-out: 50% cytotoxic concentration (CC50); HSC-3, derived from tongue; cited from earlier work
[14] = system: HSC-4; details: read-out: 50% cytotoxic concentration (CC50); HSC-4, derived from tongue; cited from earlier work
[15] = system: Gingival fibroblast (HGF); details: read-out: 50% cytotoxic concentration (CC50), normal (C); cited from earlier work
[16] = system: Periodontal ligament fibroblast (HPLF); details: read-out: 50% cytotoxic concentration (CC50), normal; cited from earlier work
[17] = system: Pulp cell (HPC); details: read-out: 50% cytotoxic concentration (CC50), normal; cited from earlier work
[18] = system: HGF/HPLF/HPC vs human OSCC cell lines; details: mean CC50 HGF/HPLF/HPC / mean CC50 OSCC lines; cited from earlier work
[19] = system: HGF vs Ca9-22; details: CC50 HGF / CC50 Ca9-22; cited from earlier work
[20] = 3 h, 1, 3 or 10 μM, not significant

COc1ccc2occ(/C=C/c3ccc(O)cc3)c(=O)c2c1 [compound 11, (E)-3-(4-hydroxystyryl)-6-methoxy-4H-chromen-4-one]
CC50 [1]: 19 µM
CC50 [2]: > 800 µM
Potency-selectivity expression (PSE) D/B^2 [3]: 3450
Tumor-specificity index (TS) E/B [4]: 9.5
Potency-selectivity expression (PSE) E/B^2 [4]: 475
Tumor-specificity index (TS) F/B [5]: >400
Potency-selectivity expression (PSE) F/B^2 [5]: >20000
CC50 ([6]; Homo sapiens, HSC-2, Exp. I, exposure time 21 h, drug-free medium until 47 h): < 1.56 µM
dead cells produced ([6]; higher concentrations, Fig. 2): more than 90%
treatment time at which cytotoxicity was triggered ([6]; pulse-chase, HSC-2): 3 h
mitochondrial vacuolization [7]: mitochondrial vacuolization became prominent
LC3-II expression (autophagy marker) ([8]; 10 μM for 4, 7.5 and 23 h): decreased time-dependently to undetectable level
cleaved PARP1 and caspase-3 (apoptosis marker) ([8]; 10 μM, 23 h after treatment): appearance of cleaved PARP1 and caspase-3
full length PARP ([8]; 10 μM, 23 h after treatment): loss of full length PARP
type of cell death ([8]; 10 μM, HSC-2): induced apoptotic cell death after suppression of autophagy
intracellular concentration of 2-oxoglutarate ([9]; 3 h, 1, 3 and 10 μM, Fig. 6A): reduced, but not significantly
intracellular concentrations of 4-methyl-2-oxopentanoate, 2-hyroxyglutarate, creatine, 2-oxoisopentanoate (Q < 0.2), glycine and choline (p < 0.05) ([9]; 3 h, 1, 3 and 10 μM, Fig. 6A): significantly reduced
intracellular concentrations of diethanolamine and CDP-choline ([9]; 3 h, 1, 3 and 10 μM, Fig. 6B): increased, but not significantly
intracellular concentrations of proline, asparagine, DHAP, Ru5P, transcinnamate, γ-butyrobetaine (Q < 0.2) and glutamic acid (p < 0.05) ([9]; 3 h, 1, 3 and 10 μM, Fig. 6B): significantly increased
NADH/NAD+ ratio [9, 20]: minor increase
glycolytic metabolites (glucose-6-phosphate, fructose 6-phosphate, fructose 1,6-bisphospate, 3-phosphoglyceric acid) [9, 20]: minor increase
intracellular concentration of metabolites in TCA cycle (citrate, cis-aconiate, succinate, fumarate, malate) [9, 20]: minor reduction
lactate [9, 20]: minor reduction
polyamine pathway (putrescine, spermidine) [9, 20]: minor reduction
ratio of AMP/ATP [9, 20]: minor reduction
ratio of GMP/GTP [9, 20]: minor reduction
urea cycle (citrullin, arginine, ornithine) [9, 20]: no change or minor reduction
extracellular concentration of diethanolamine after treatment ([9]; culture medium, before treatment 12.1 ± 13.4 μM): 11.8 ± 5.3 µM
effect of BH blocker (tetraethylammonium) on cytotoxicity [10]: not inhibited
effect of pretreatment with cycloheximide on cytotoxicity [10]: inhibited
CC50 [11]: 2.1 µM
CC50 [12]: 1 µM
CC50 [13]: 3.6 µM
CC50 [14]: 1.2 µM
CC50 [15]: 67 µM
CC50 [16]: 74 µM
CC50 [17]: 272 µM
Tumor-specificity index (TS) D/B [18]: 69.0
Tumor-specificity index (TS) C/A [19]: 31.9

COc1ccc2occ(/C=C/c3cc(OC)c(OC)c(OC)c3)c(=O)c2c1 [compound 6, (E)-6-methoxy-3-(3,4,5-trimethoxystyryl)-4H-chromen-4-one]
CC50 [1]: 77 µM
CC50 [2]: 610 µM
Potency-selectivity expression (PSE) D/B^2 [3]: 200
Tumor-specificity index (TS) E/B [4]: 5.9
Potency-selectivity expression (PSE) E/B^2 [4]: 45
Tumor-specificity index (TS) F/B [5]: 46.9
Potency-selectivity expression (PSE) F/B^2 [5]: 361
viable cells left ([6]; higher concentrations, Fig. 2): 30%
effect of pretreatment with cycloheximide on cytotoxicity [10]: inhibited
CC50 [11]: 10 µM
CC50 [12]: 6.8 µM
CC50 [13]: 21 µM
CC50 [14]: 13 µM
CC50 [15]: 544 µM
CC50 [16]: 190 µM
CC50 [17]: 284 µM
Tumor-specificity index (TS) D/B [18]: 26.1
Tumor-specificity index (TS) C/A [19]: 54.4

O=c1[nH]cc(F)c(=O)[nH]1 [5-FU, 5-fluorouracil, reference compound]
CC50 [1]: 24.7 µM
CC50 [2]: 18.8 µM
Potency-selectivity expression (PSE) D/B^2 [3]: >309
Tumor-specificity index (TS) E/B [4]: 1.4
Potency-selectivity expression (PSE) E/B^2 [4]: 7.8
Tumor-specificity index (TS) F/B [5]: 1.0
Potency-selectivity expression (PSE) F/B^2 [5]: 5.6
CC50 [11]: 29 µM
CC50 [12]: 13 µM
CC50 [13]: 16 µM
CC50 [14]: 13 µM
CC50 [15]: > 1000 µM
CC50 [16]: > 1000 µM
CC50 [17]: > 1000 µM
Tumor-specificity index (TS) D/B [18]: >55.6
Tumor-specificity index (TS) C/A [19]: >34.5

COc1cccc2c1C(=O)c1c(O)c3c(c(O)c1C2=O)C[C@@](O)(C(=O)CO)C[C@@H]3O[C@H]1C[C@H](N)[C@H](O)[C@H](C)O1 [Doxorubicin, doxorubicin, reference compound]
CC50 [1]: 1.31 µM
CC50 [2]: 0.027 µM
Potency-selectivity expression (PSE) D/B^2 [3]: >17333
Tumor-specificity index (TS) E/B [4]: 8.7
Potency-selectivity expression (PSE) E/B^2 [4]: 5800
Tumor-specificity index (TS) F/B [5]: 0.2
Potency-selectivity expression (PSE) F/B^2 [5]: 133
CC50 [11]: 0.26 µM
CC50 [12]: 0.12 µM
CC50 [13]: 0.11 µM
CC50 [14]: 0.094 µM
CC50 [15]: 0.87 µM
CC50 [16]: 0.87 µM
CC50 [17]: > 10 µM
Tumor-specificity index (TS) D/B [18]: >26.0
Tumor-specificity index (TS) C/A [19]: 3.3

COc1ccc(/C=C/c2coc3ccc(OC)cc3c2=O)cc1 [compound 4, (E)-6-methoxy-3-(4-methoxystyryl)-4H-chromen-4-one]
CC50 [1]: 70 µM
CC50 [2]: 178 µM
Potency-selectivity expression (PSE) D/B^2 [3]: 630
Tumor-specificity index (TS) E/B [4]: 10.9
Potency-selectivity expression (PSE) E/B^2 [4]: 170
Tumor-specificity index (TS) F/B [5]: 27.8
Potency-selectivity expression (PSE) F/B^2 [5]: 434
dead cells produced ([6]; higher concentrations, Fig. 2): more than 90%
effect of pretreatment with cycloheximide on cytotoxicity [10]: inhibited
CC50 [11]: 4.4 µM
CC50 [12]: 4.4 µM
CC50 [13]: 7.7 µM
CC50 [14]: 9.2 µM
CC50 [15]: 229 µM
CC50 [16]: 150 µM
CC50 [17]: 396 µM
Tumor-specificity index (TS) D/B [18]: 40.3
Tumor-specificity index (TS) C/A [19]: 52.0
